CAL PDZ FP-1: blocks peptide binding to human CAL PDZ domain; Q9HD26; purified CAL PDZ, TMR-peptide fluorescence polarization, 1 h; inhibition, % at 20 µM; 0.02% of 330,000 active; AID 504414;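 active = highest replicate inhibition of at least 40%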
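Material: tagged CAL PDZ domain; buffer or medium: 25 mM sodium phosphate pH 7.4, 150 mM NaCl, TCEP, IgG, Thesit; compound dosing: single point, 20 µM; schedule: 1 h incubation at room temperature before polarization reading; measured by: FP readout, S and P plane fluorescence; read-out basis: percent inhibition from loss of millipolarization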
CAL PDZ FP-2: CAL PDZ (human) peptide binding inhibition; AID 602252; 0.92% of 300,000 active; inhibition, % at 24.9 µM; purified CAL PDZ, TMR-peptide fluorescence polarization, 1 h;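 active = mean inhibition of at least 30% with at least half of replicates also reaching 30%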
ARNT TACC3 PPI: disrupts binding between human ARNT and TACC3 | inhibition, % at 9.99 µM | AlphaScreen His-ARNT PAS-B/GST-TACC3 binding, luminescence; TACC3 fragment carries E629A point mutation | Q9Y6A5 | 0.66% of 390,000 active;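 active = mean inhibition of replicates at least 50% and at least half of replicates each reaching 50%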
DDE Tn6 FP inh: DD(E)-Tn6 binding inhibition, primary FP screen | Fibrin DD(E) TRITC-Tn6 fluorescence polarization displacement | P02675 | inhibition, % at 8.3 µM | 0.21% of 370,000 active;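 active = inhibition above a per-campaign cutoff: mean of compounds within control limits plus 3 SD, cut at about 15% in these data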
GRK2 aptamer HTS: inhibitors of human GRK2 displacing RNA aptamer. bead flow cytometry, FAM-aptamer displacement from GRK2. inhibition of aptamer binding, % at 10 µM. 0.59% of 330,000 active. P25098. AID 488847;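 active = inhibition of aptamer binding above 40%, roughly 3 SD of noise, on plates passing a quality check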;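 also: median bead fluorescence of bound FAM aptamer so fluorescent compounds give negative values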
Target sequence (P25098 whole entry, looked up): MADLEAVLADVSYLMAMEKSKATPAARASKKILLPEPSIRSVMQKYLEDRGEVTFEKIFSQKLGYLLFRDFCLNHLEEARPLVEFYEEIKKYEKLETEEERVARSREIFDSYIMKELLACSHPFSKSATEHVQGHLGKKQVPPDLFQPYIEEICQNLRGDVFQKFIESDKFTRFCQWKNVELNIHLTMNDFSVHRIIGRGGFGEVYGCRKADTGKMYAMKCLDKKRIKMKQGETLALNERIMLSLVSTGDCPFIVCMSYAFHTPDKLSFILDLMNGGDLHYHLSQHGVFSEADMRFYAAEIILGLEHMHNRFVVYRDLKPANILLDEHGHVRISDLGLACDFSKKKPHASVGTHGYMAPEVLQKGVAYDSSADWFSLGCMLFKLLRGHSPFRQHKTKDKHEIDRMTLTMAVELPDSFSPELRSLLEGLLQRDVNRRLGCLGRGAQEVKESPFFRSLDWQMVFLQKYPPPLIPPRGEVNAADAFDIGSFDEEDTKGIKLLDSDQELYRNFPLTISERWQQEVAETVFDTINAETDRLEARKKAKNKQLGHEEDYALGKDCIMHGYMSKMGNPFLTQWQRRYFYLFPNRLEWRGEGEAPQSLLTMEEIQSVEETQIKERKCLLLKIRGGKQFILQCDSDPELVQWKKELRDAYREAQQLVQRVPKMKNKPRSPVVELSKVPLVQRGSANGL
DDE Tn7 FP inh: inhibitors of Tn7 peptide binding to human fibrin DD(E) | P02675 | FP displacement of FITC-Tn7 peptide from fibrin DD(E); 0% = median of compound wells per plate | inhibition, % at 8.3 µM | 0.13% of 370,000 active | AID 720508;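 active = inhibition above the mean of compounds falling within the control limits plus 3 SD of them, cut at about 14% in these data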
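Assay system: human fibrin DD(E) protein / Input: 2 µM fibrin DD(E) / Benchmarks: high control of 10 µM Aha-Tn7 peptide / Measured by: fluorescence polarization of the labelled Tn7 tracer / Medium: Tris buffer with calcium and detergent, pH 7.8 / Timing: 10 min compound pre-incubation, 3 h probe incubation at room temperature / Repeats: one replicate per compound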
Each line names hits and unclear results; the compound was inactive in the other large screens. Only some compounds are listed: those with a hit (about 1.8% of all), similar ones and a draw of the others.

CCN(CC)c1ccc(/C=N/NC(=S)NC)c(O)c1	ARNT TACC3 PPI 60
CCN(CC)S(=O)(=O)c1cccc(N=Nc2c(O)c3ccccc3oc2=O)c1	none
COc1ccccc1CC(=O)c1ccc(OCc2ccccc2)cc1	none
COc1cccc(-c2nn(-c3ccc(C)cc3)cc2C(=O)N(C)CC(=O)Nc2cccc(F)c2)c1	CAL PDZ FP-2 47.3
CC(=O)c1ccc(N2CCN(S(=O)(=O)c3c(C(=O)N4CCCC4)c(C)n(C)c3C)CC2)cc1	CAL PDZ FP-2 80
COc1cccc(/C=N/NC(=O)CSc2cccc3cccnc23)c1	ARNT TACC3 PPI 95.9 (no result: CAL PDZ FP-2)
CCOC(=O)c1cnc2nc(SC)nn2c1N	none
O=C([C@H]1[C@H](CO)[C@H]2Cn3c(cccc3=O)[C@H]2N1CCC(F)(F)F)N1CCCCC1	ARNT TACC3 PPI active (no result: CAL PDZ FP-1, CAL PDZ FP-2, DDE Tn6 FP inh, GRK2 aptamer HTS, DDE Tn7 FP inh)
c1ccc(-c2csc(Nc3nc(N4CCOCC4)nc(N4CCOCC4)n3)n2)cc1	CAL PDZ FP-2 49
CCCOc1ccc(N2C(=O)CC(N3CCN(C(=O)c4ccco4)CC3)C2=O)cc1 (stereo not given)	DDE Tn6 FP inh 16.9
Cc1cccc(S(=O)(=O)N[C@H]2CC[C@H](CCNS(=O)(=O)c3ccccc3F)O[C@@H]2CO)c1	none (no result: CAL PDZ FP-1, CAL PDZ FP-2, DDE Tn6 FP inh, GRK2 aptamer HTS, DDE Tn7 FP inh)
CC1=CN2C(=N)/C(=C/c3ccco3)C(=O)N=C2S1	none
C=CCCCCCCCCC(=O)NNC1CC(=O)N(c2ccccc2)C1=O (stereo not given)	CAL PDZ FP-2 49
O=c1c2c(-c3ccc([N+](=O)[O-])cc3)ccnc2[nH]n1-c1ccccc1	none (no result: CAL PDZ FP-1)
CCCCCCCC1CC(CSc2ncn[nH]2)OC1=O (stereo not given)	none
Brc1ccc(-c2nc3ccccc3s2)s1	none
COC(=O)c1ccc(Cn2cc([N+](=O)[O-])cn2)cc1	CAL PDZ FP-2 68
COc1cc(CNc2ccc3[nH]c(=O)[nH]c3c2)cc(Br)c1OCc1ccc(F)cc1	none
COc1ccc(C=Nn2c(-c3ccccc3F)n[nH]c2=S)cc1OCc1ccccc1	none (no result: CAL PDZ FP-1, CAL PDZ FP-2, ARNT TACC3 PPI, GRK2 aptamer HTS)
CCC(C(=O)NC1CCCC1)N(C(=O)Cn1nnc(-c2ccc(C)o2)n1)c1ccccc1OC (stereo not given)	none
Cc1ccccc1NC(=O)CSc1n[nH]c(-c2ccccn2)n1	ARNT TACC3 PPI 64.4
CCC(=O)N1c2ccc(S(=O)(=O)CCC(=O)NC3CCCC3)cc2CC1C (stereo not given)	none
COc1ccc(CN(C(C)=O)c2cc(C)c([N+](=O)[O-])cc2OC)cc1OC	none (no result: CAL PDZ FP-1, CAL PDZ FP-2, ARNT TACC3 PPI, GRK2 aptamer HTS)
C[C@H](CO)N1C[C@H](C)[C@H](CN(C)Cc2ccc(C(=O)Nc3ccccc3N)cc2)Oc2ccc(NS(=O)(=O)c3cccs3)cc2C1=O	none (no result: CAL PDZ FP-1, CAL PDZ FP-2, DDE Tn6 FP inh, GRK2 aptamer HTS, DDE Tn7 FP inh)
CCNC(=O)Nc1ccc2c(c1)C(=O)N(C)[C@H]1CC[C@H](CC(=O)Nc3ccccc3)O[C@H]1CO2	none (no result: CAL PDZ FP-1, CAL PDZ FP-2, DDE Tn6 FP inh, GRK2 aptamer HTS, DDE Tn7 FP inh)
Cc1ccc(C(=O)NC(=S)NNC(=O)CCN2CCOCC2)cc1	ARNT TACC3 PPI 40
Cc1ccc(C(=O)N/N=C/c2ccc(-c3ccccc3[N+](=O)[O-])o2)cn1	ARNT TACC3 PPI 27
COc1cccc(/C=C2\SC(=S)N(CCCC(=O)N3CCCCC3CCO)C2=O)c1 (stereo not given)	CAL PDZ FP-2 88
CCN(CC)c1ccc(/C=N/NC(=O)c2cccc(S(=O)(=O)Nc3ccccc3OC)c2)c(O)c1	GRK2 aptamer HTS 70
CO[C@H]1CN(C)C(=O)c2cc(NS(C)(=O)=O)ccc2OC[C@H](C)N(C(=O)CN(C)C)C[C@H]1C	none (no result: CAL PDZ FP-1, CAL PDZ FP-2, DDE Tn6 FP inh, GRK2 aptamer HTS, DDE Tn7 FP inh)
Cc1nc2ncccn2c1-c1csc(Nc2ccccc2)n1	ARNT TACC3 PPI 58
